pIC50: −log10 of the molar value.

Assay [1] can be described thus: Growth inhibition of human U87MG cells after 48 hrs by MTT assay. Conditions: U-87 MG. Type of assay: functional, cell-based, U-87MG ATCC. The essentials:
(§1)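 Exponentially growing cells were seeded at 4000–5000 per well. LoVo was grown in RPMI 1640 and MIA PaCa-2 and U87 MG in DMEM, each with 10% FBS and penicillin/streptomycin at 37 °C under 5% CO2. Compounds in DMSO (0–50 μM) were added for 48 h, and growth was read by MTT.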
(In general: Tetrazolium assays rely on reduction of a dye to a coloured formazan, in cell work by metabolically active cells.)

Assay [2] concerns the target T1, Thioredoxin reductase 1, cytoplasmic (Rattus norvegicus, UniProt O89049).
T1 sequence (O89049 whole entry): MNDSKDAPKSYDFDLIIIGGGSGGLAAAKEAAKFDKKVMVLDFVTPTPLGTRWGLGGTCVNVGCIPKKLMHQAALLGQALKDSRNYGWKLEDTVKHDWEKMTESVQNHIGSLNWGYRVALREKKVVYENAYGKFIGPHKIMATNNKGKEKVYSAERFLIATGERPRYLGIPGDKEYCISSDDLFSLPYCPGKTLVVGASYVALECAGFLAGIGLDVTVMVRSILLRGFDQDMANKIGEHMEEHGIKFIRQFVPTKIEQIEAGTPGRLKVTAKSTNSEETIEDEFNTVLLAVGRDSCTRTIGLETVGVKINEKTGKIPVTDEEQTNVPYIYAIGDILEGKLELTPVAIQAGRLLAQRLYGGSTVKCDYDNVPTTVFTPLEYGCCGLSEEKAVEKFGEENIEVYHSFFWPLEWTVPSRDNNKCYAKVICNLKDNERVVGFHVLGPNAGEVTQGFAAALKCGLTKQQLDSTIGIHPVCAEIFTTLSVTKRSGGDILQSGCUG
Briefly: (§2) Inhibition of TrxR1 in rat liver homogenate preincubated for 5 mins measured by DNTB assay. In kind it is tissue-based. In outline:
(§3)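 Rat liver TrxR (purified, 10 μg) in 100 mM potassium phosphate, 2 mM EDTA, pH 7.4 with NADPH, pre-incubated 5 min with inhibitor (DMSO control) at room temperature. DTNB was then added and A412 increase followed over the first 120 s. IC50 given as mean ± SD of triplicate experiments.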

Assay [3] has as its target T2, Thioredoxin reductase 1, cytoplasmic (Rattus norvegicus) (UniProt O89049).
T2 sequence (whole entry): T1 sequence (O89049 whole entry)
The assay is described as §2. Type of assay: tissue-based. The essentials:
as §3

Another assay has as its system MIA PaCa-2. Briefly: Growth inhibition of human MIAPaCa2 cells after 48 hrs by MTT assay. Conditions: MIA PaCa-2, 48 h. Type of assay: functional, cell-based. In outline:
as §1

The subject of another assay is LoVo. Briefly: Growth inhibition of human LoVo cells after 48 hrs by MTT assay. In kind it is functional, cell-based. The essentials: as §1
In a further assay the target is Thioredoxin reductase (Homo sapiens, UniProt Q16881+Q9NNW7+Q86VQ6). Briefly: Inhibition of TrxR in human U87MG cells after 12 hrs by insulin-reducing method. In kind it is cell-based. Conditions: U-87MG ATCC. The essentials:
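U87 MG cells were treated with graded compound concentrations for 12 h, with 1% DMSO as control. Reactions were quenched with guanidine-HCl/DTNB and read at A412. The Trx-free blank was subtracted.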

Usually pIC50 stands for the IC50 on a negative log10 scale, so that one unit is a factor of ten. Read a high pIC50 as a small IC50. On to `O=c1c2cc(F)ccc2[se]n1CCn1[se]c2ccc(F)cc2c1=O`, for which the pIC50 in assay [1] was 5.16; in assay [2], 6.55; in the assay with MIA PaCa-2, 5.51; with LoVo, 5.34. The inhibition entry in assay [3] was “Dose-dependent effect”.

Take `O=c1c2ccc(F)cc2[se]n1CCn1[se]c2cc(F)ccc2c1=O`: the results for the pIC50 (in assay [1]; in assay [2]; in the assay with MIA PaCa-2) were 4.90, 6.09 and 5.07, respectively. Moreover, the inhibition entry in assay [3] is “Dose-dependent effect”.

As for `Cc1ccc2[se]n(CCCCn3[se]c4ccc(C)cc4c3=O)c(=O)c2c1`, in assay [2], the pIC50 was 5.62. Also, in assay [3], the inhibition entry is “Dose-dependent effect”.

On to `O=c1c2cc(Br)ccc2[se]n1CCn1[se]c2ccc(Br)cc2c1=O`, for which the pIC50 in assay [1] was under 4.30; in assay [2], 5.80; in the assay on MIA PaCa-2, under 4.30. In addition, the inhibition result (in assay [3]; at Thioredoxin reductase) was “Dose-dependent effect” throughout.

Consider `O=c1c2ccc(Cl)cc2[se]n1CCn1[se]c2cc(Cl)ccc2c1=O`, for which the values for the negative logarithm of the IC50 (pIC50) (in assay [1]; in assay [2]; in the assay with MIA PaCa-2) were under 4.30, 5.54 and under 4.30, respectively. The inhibition result in assay [3] was “Dose-dependent effect”.

Regarding `O=c1c2ccccc2[se]n1CCCCCCCn1[se]c2ccccc2c1=O`, in assay [2], the negative logarithm of the IC50 (pIC50) was 5.23. Also, in assay [3], the inhibition result is “Dose-dependent effect”.

`Cc1ccc2[se]n(CCCn3[se]c4ccc(C)cc4c3=O)c(=O)c2c1` gave a negative logarithm of the IC50 (pIC50) in assay [2] of 5.94. Moreover, in assay [3], the inhibition result is “Dose-dependent effect”.

Regarding `O=c1c2cc([N+](=O)[O-])ccc2[se]n1CCn1[se]c2ccc([N+](=O)[O-])cc2c1=O`, the pIC50 was under 4.30 in assay [1], 6.24 in assay [2] and under 4.30 with MIA PaCa-2. The inhibition result (in assay [3]; at Thioredoxin reductase) was “Dose-dependent effect” throughout.

In assay [2], `O=c1c2ccccc2[se]n1CCCCCCCCn1[se]c2ccccc2c1=O` had a pIC50 of 5.35. Moreover, in assay [3], the inhibition result is “Dose-dependent effect”.

In the case of `Cc1ccc2[se]n(C3CCC(n4[se]c5ccc(C)cc5c4=O)CC3)c(=O)c2c1` (stereo unspecified), the pIC50 in assay [2] was under 4.30. The inhibition entry in assay [3] was “Dose-dependent effect”.

Take `O=c1c2cc(Cl)ccc2[se]n1CCn1[se]c2ccc(Cl)cc2c1=O`: the values for the negative-log IC50 (pIC50) (in assay [1]; in assay [2]; with MIA PaCa-2) were under 4.30, 5.88 and under 4.30, respectively. The inhibition result in assay [3] was “Dose-dependent effect”.

`O=c1c2ccccc2[se]n1C1CCCCC1n1[se]c2ccccc2c1=O` (stereo unspecified): the pIC50 was under 4.30 in assay [1], 4.89 in assay [2], 4.94 in the assay on MIA PaCa-2 and 4.76 in the assay on LoVo. The inhibition entry in assay [3] was “Dose-dependent effect”.

`O=c1c2cc(O)ccc2[se]n1CCn1[se]c2ccc(O)cc2c1=O`: the negative-log IC50 (pIC50) is 5.18 in assay [1], 6.49 in assay [2], 5.28 in the assay on MIA PaCa-2 and 5.19 in the assay with LoVo. In addition, the inhibition result in assay [3] is “Dose-dependent effect”.

As to `CC(=O)Oc1ccc2[se]n(CCn3[se]c4ccc(OC(C)=O)cc4c3=O)c(=O)c2c1`, the pIC50 in assay [1] is 4.68; in assay [2], 4.65; with MIA PaCa-2, 4.99. Besides, the inhibition entry in assay [3] is “Dose-dependent effect”.

On to `O=c1c2ccccc2[se]n1-c1ccc(-n2[se]c3ccccc3c2=O)cc1`, for which the pIC50 in assay [1] is under 4.30; in assay [2], 4.46; in the assay with MIA PaCa-2 it was under 4.30. Besides, in assay [3], the inhibition entry is “Dose-dependent effect”.

`O=c1c2ccccc2[se]n1CCCn1[se]c2ccccc2c1=O` showed a negative logarithm of the IC50 (pIC50) in assay [2] of 6.11. Moreover, the inhibition result in assay [3] is “Dose-dependent effect”.

For the compound `O=c1c2ccccc2[se]n1CCCCn1[se]c2ccccc2c1=O`, the pIC50 in assay [2] was 5.99. In assay [3], the inhibition entry was “Dose-dependent effect”.

In assay [2], `Cc1ccc2[se]n(CCCCCCn3[se]c4ccc(C)cc4c3=O)c(=O)c2c1` had a pIC50 of 5.31. Also, in assay [3], the inhibition result was “Dose-dependent effect”.

Consider `O=c1c2ccccc2[se]n1CCCCCn1[se]c2ccccc2c1=O`, for which the negative-log IC50 (pIC50) in assay [1] was 5.22; in assay [2] it was 5.71; with MIA PaCa-2, 5.49; in the assay with LoVo it was 5.26. In assay [3], the inhibition entry is “Dose-dependent effect”.

In assay [2], `O=c1c2cc(F)ccc2[se]n1CCCCCn1[se]c2ccc(F)cc2c1=O` showed a pIC50 of 5.41. For the same compound, the inhibition result in assay [3] is “Dose-dependent effect”.

In the case of `O=c1c2cc(F)ccc2[se]n1CCCCn1[se]c2ccc(F)cc2c1=O`, the pIC50 in assay [2] was 5.79. The inhibition entry in assay [3] was “Dose-dependent effect”.

In assay [2], `O=c1c2cc(F)ccc2[se]n1CCCn1[se]c2ccc(F)cc2c1=O` had a pIC50 of 6.07. Also, the inhibition entry in assay [3] is “Dose-dependent effect”.

On to `O=c1c2ccccc2[se]n1Cc1ccc(-n2[se]c3ccccc3c2=O)cc1`, for which the negative logarithm of the IC50 (pIC50) in assay [2] is 4.32; in the assay on MIA PaCa-2 it was under 4.30; in the assay with LoVo, under 4.30. In addition, the inhibition result in assay [3] is “Dose-dependent effect”.

For the compound `O=c1c2ccc(F)cc2[se]n1CCCCCn1[se]c2cc(F)ccc2c1=O`, in assay [2], the pIC50 is 5.54. The inhibition entry in assay [3] is “Dose-dependent effect”.

Turning to `O=c1c2cc(Cl)ccc2[se]n1CCCCCn1[se]c2ccc(Cl)cc2c1=O`, the pIC50 in assay [2] was 5.74. In assay [3], the inhibition result is “Dose-dependent effect”.

As for `O=c1c2ccccc2on1CCn1oc2ccccc2c1=O`, in assay [2], the pIC50 was under 4.00. For the same compound, the inhibition result in assay [3] is “Dose-dependent effect”.

Take `Cc1ccc2[se]n(CCn3[se]c4ccc(C)cc4c3=O)c(=O)c2c1`: the pIC50 is 4.75 in assay [1], 5.90 in assay [2], 5.23 in the assay on MIA PaCa-2 and 5.21 with LoVo. Further, the inhibition entry (in assay [3]; on Thioredoxin reductase) was “Dose-dependent effect” throughout.

In turn, `O=c1c2ccc(Cl)cc2[se]n1CCCCCn1[se]c2cc(Cl)ccc2c1=O` gave a negative logarithm of the IC50 (pIC50) in assay [2] of 5.34. The inhibition entry in assay [3] is “Dose-dependent effect”.

In turn, `O=c1c2ccccc2[se]n1CCCCCCn1[se]c2ccccc2c1=O` showed a negative-log IC50 (pIC50) in assay [2] of 5.78. Also, the inhibition result in assay [3] was “Dose-dependent effect”.

`O=c1c2ccccc2sn1CCn1sc2ccccc2c1=O` gave a negative logarithm of the IC50 (pIC50) in assay [2] of 4.32. The inhibition result in assay [3] is “Dose-dependent effect”.

For the compound `Cc1ccc2[se]n(CCCCCn3[se]c4ccc(C)cc4c3=O)c(=O)c2c1`, the negative logarithm of the IC50 (pIC50) is 4.91 in assay [1], 5.50 in assay [2], 5.17 with MIA PaCa-2 and 4.78 in the assay on LoVo. The inhibition result in assay [3] is “Dose-dependent effect”.

For `O=c1c2cc(Br)ccc2[se]n1CCCCCn1[se]c2ccc(Br)cc2c1=O`, the negative-log IC50 (pIC50) in assay [2] is 5.80. The inhibition result in assay [3] is “Dose-dependent effect”.

For the origin of these results see ChEMBL document CHEMBL2034909, “Inhibition of thioredoxin reductase by a novel series of bis-1,2-benzisoselenazol-3(2H)-ones: Organoselenium compounds for cancer therapy” (Bioorg Med Chem, 2012).
